How the values were obtained:
[1] = biological target: Serine/threonine-protein kinase 17B (Homo sapiens) (UniProt O94768); experiment: Binding affinity to DRAK2 (unknown origin) assessed as change in melting temperature at 10 uM incubated for 10 mins using SYPRO orange dye by RT-PCR-based fluorescence assay
Summary of the method: (§1)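 Recombinant kinase domain at 2 μM in 10 mM HEPES pH 7.5, 500 mM NaCl, mixed with 10 μM inhibitor for 10 min at room temperature; SYPRO orange added at 1:1000; temperature-dependent unfolding fluorescence read on a real-time PCR instrument; Tm shift derived by a previously described method.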

[2] = biological target: Bone morphogenetic protein receptor type-1A (Homo sapiens) (UniProt P36894); experiment: Binding affinity to BMPR1A (unknown origin) assessed as change in melting temperature at 10 uM incubated for 10 mins using SYPRO orange dye by RT-PCR-based fluorescence assay; summary of the method: as §1
Bone morphogenetic protein receptor type-1A (Homo sapiens), sequence (P36894 whole entry): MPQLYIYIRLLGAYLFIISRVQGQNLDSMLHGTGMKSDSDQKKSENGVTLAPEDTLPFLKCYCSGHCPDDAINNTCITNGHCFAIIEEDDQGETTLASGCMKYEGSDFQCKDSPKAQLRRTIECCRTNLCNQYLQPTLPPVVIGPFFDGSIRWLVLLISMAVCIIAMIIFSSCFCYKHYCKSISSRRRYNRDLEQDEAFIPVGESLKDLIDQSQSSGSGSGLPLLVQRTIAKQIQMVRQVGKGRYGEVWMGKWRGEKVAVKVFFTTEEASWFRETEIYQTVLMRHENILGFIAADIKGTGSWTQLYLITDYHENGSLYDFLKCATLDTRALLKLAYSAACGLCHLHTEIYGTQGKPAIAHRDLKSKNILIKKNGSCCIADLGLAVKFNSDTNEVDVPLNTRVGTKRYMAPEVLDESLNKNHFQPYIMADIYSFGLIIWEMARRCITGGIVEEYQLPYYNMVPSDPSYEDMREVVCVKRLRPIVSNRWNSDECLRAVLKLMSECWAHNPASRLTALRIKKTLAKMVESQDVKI

[3] = biological target: T1, Serine/threonine-protein kinase haspin (Homo sapiens) (UniProt Q8TF76); experiment: Binding affinity to haspin (unknown origin) assessed as change in melting temperature at 10 uM incubated for 10 mins using SYPRO orange dye by RT-PCR-based fluorescence assay; summary of the method: as §1
T1 sequence (whole entry): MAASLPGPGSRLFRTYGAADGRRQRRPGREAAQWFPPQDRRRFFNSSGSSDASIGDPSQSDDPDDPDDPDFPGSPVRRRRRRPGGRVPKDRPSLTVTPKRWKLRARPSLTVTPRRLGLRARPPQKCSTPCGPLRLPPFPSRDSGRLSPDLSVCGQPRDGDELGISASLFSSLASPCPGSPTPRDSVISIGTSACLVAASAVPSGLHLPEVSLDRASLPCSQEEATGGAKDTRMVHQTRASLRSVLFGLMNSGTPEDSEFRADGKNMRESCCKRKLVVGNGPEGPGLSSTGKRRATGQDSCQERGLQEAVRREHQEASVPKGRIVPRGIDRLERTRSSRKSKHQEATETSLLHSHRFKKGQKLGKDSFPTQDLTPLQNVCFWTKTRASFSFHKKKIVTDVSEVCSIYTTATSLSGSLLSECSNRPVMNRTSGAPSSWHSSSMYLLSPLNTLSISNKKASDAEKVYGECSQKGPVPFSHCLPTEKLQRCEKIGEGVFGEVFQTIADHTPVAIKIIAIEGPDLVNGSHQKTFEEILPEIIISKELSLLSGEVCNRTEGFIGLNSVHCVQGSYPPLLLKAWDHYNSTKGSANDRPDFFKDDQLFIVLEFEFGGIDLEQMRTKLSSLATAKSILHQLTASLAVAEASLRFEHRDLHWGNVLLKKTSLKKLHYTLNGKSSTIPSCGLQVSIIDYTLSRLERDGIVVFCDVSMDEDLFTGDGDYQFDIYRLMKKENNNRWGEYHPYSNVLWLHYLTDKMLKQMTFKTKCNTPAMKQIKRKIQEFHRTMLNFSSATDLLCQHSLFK

[4] = biological target: TGF-beta receptor type-1 (Homo sapiens) (UniProt P36897); experiment: Binding affinity to TGFBR1 (unknown origin) assessed as change in melting temperature at 10 uM incubated for 10 mins using SYPRO orange dye by RT-PCR-based fluorescence assay; summary of the method: as §1
TGF-beta receptor type-1 (Homo sapiens), sequence (P36897 whole entry): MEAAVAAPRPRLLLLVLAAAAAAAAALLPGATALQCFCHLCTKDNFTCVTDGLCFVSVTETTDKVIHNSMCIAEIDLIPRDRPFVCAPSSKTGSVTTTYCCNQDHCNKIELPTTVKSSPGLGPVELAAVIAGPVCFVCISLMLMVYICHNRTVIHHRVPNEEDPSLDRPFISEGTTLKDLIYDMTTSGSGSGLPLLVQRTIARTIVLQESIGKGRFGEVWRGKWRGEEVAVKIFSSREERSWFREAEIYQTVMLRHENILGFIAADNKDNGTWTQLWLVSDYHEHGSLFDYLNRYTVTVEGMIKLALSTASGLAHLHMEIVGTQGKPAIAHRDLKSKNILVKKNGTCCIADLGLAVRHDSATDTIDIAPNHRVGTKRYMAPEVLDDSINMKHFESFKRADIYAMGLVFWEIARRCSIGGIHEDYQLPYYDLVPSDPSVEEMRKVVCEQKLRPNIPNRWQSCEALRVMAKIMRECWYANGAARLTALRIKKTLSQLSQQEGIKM

[5] = biological target: BMP-2-inducible protein kinase (Homo sapiens) (UniProt Q9NSY1); experiment: Binding affinity to BIKE (unknown origin) assessed as change in melting temperature at 10 uM incubated for 10 mins using SYPRO orange dye by RT-PCR-based fluorescence assay; summary of the method: as §1
BMP-2-inducible protein kinase (Homo sapiens), sequence (Q9NSY1 whole entry, looked up): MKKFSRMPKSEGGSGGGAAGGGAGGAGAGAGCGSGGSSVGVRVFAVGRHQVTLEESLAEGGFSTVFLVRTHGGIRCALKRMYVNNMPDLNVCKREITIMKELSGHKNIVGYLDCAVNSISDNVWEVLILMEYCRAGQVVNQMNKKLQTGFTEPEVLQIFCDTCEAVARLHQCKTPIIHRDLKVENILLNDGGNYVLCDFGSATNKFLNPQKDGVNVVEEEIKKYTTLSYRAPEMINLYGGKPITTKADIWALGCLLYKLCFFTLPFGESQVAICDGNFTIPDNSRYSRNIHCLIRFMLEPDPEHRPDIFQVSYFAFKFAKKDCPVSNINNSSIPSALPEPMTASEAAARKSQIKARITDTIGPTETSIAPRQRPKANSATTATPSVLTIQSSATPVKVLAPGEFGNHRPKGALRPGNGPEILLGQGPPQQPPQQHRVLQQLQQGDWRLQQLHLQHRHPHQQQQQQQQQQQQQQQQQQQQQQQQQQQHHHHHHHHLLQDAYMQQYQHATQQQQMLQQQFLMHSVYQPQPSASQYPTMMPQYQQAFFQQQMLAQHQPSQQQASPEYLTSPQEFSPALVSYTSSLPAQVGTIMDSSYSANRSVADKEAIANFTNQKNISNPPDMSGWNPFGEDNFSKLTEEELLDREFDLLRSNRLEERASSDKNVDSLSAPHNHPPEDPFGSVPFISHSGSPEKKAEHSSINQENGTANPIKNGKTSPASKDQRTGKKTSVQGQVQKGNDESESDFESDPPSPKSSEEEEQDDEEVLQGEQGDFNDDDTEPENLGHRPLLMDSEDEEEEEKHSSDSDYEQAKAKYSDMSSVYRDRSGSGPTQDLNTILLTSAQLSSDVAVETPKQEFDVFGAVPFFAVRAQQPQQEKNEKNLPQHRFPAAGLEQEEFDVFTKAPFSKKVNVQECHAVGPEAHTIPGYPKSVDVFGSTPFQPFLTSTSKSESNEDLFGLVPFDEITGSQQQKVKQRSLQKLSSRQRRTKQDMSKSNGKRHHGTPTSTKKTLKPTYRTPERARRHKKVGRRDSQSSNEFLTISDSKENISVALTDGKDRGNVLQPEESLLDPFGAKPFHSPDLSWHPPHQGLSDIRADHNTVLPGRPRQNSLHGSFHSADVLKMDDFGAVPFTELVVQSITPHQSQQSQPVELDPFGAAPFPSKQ

[6] = biological target: Activin receptor type-1B (Homo sapiens) (UniProt P36896); experiment: Binding affinity to ACVR1B (unknown origin) assessed as change in melting temperature at 10 uM incubated for 10 mins using SYPRO orange dye by RT-PCR-based fluorescence assay; summary of the method: as §1
Activin receptor type-1B (Homo sapiens), sequence (P36896 whole entry): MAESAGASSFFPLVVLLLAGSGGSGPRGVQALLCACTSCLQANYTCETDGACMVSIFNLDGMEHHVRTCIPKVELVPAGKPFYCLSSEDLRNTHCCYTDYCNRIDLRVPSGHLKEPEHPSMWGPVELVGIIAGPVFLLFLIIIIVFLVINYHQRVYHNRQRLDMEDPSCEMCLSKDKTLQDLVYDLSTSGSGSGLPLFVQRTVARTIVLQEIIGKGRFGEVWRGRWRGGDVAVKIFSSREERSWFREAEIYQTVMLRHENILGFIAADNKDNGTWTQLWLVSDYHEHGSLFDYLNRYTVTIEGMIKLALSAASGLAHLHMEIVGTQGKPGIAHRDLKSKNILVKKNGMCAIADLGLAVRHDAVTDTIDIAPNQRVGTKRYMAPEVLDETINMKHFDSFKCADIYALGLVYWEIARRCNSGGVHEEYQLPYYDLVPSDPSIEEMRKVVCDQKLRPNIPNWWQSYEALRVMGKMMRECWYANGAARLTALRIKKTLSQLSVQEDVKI

[7] = biological target: TGF-beta receptor type-2 (Homo sapiens) (UniProt P37173); experiment: Binding affinity to TGFBR2 (unknown origin) assessed as change in melting temperature at 10 uM incubated for 10 mins using SYPRO orange dye by RT-PCR-based fluorescence assay; summary of the method: as §1
TGF-beta receptor type-2 (Homo sapiens), sequence (P37173 whole entry): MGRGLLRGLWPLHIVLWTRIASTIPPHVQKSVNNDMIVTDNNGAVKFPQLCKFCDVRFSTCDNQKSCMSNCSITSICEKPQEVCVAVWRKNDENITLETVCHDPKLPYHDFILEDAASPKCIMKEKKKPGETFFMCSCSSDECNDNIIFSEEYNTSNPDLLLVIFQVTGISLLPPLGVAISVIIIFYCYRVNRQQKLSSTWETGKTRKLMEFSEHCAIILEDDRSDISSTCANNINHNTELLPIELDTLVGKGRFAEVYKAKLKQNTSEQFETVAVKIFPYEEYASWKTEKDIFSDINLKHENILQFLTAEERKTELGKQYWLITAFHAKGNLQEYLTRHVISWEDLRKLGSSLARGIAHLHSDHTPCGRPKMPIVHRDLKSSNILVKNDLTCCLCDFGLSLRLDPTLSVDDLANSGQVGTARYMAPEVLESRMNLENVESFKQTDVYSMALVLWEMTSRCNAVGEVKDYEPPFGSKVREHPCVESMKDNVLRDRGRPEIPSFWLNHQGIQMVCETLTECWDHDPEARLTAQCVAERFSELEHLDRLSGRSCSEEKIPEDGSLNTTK

[8] = biological target: Activin receptor type-1-like (Homo sapiens) (UniProt P37023); experiment: Binding affinity to ACVRL1 (unknown origin) assessed as change in melting temperature at 10 uM incubated for 10 mins using SYPRO orange dye by RT-PCR-based fluorescence assay; summary of the method: as §1
Activin receptor type-1-like (Homo sapiens), sequence (P37023 whole entry): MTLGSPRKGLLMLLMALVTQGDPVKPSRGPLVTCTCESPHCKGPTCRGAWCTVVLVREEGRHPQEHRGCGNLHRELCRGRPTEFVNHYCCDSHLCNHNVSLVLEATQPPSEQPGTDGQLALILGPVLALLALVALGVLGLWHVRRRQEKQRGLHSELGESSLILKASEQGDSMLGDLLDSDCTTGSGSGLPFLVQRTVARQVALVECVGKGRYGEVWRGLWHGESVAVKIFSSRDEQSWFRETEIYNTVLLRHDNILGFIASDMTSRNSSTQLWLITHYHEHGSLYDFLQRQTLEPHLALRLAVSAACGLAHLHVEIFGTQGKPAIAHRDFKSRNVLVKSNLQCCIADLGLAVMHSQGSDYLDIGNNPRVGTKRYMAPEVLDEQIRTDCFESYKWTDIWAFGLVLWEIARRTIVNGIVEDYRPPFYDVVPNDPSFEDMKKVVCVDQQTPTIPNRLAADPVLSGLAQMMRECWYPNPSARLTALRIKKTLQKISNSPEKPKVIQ

Measured: ΔTm

Serine/threonine-protein kinase 17B (Homo sapiens), sequence (O94768 whole entry, the tested form may be a part): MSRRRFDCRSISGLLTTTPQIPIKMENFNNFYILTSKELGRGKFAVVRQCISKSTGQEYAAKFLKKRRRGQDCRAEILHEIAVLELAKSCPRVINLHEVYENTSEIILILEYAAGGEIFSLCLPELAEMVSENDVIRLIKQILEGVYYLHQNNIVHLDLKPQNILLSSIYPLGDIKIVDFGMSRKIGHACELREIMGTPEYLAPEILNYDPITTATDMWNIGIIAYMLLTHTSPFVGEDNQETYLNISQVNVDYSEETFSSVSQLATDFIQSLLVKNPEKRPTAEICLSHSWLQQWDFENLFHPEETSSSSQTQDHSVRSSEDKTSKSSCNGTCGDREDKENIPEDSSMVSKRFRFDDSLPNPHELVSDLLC

CC(=O)c1cccc(-c2cnc3ccc(NCC4CC4)nn23)c1
> 4 °C: [1]
> 6 °C: [2] | [3] | [4] | [5] | [6] | [7] | [8]
